# Assay results from ChEMBL document CHEMBL4196022, “Alkynyl-containing phenylthiazoles: Systemically active antibacterial agents effective against methicillin-resistant Staphylococcus aureus (MRSA)” (Eur J Med Chem, 2018).
# pEC50, pIC50: −log10 of the molar value. Calls of active or inactive are those of the source. No cut-off for these calls is given here. Positions of bridges follow the written chain, without caps; N, C: chain ends. Non-standard residues stand in square brackets, D forms with d. Residues, ends and D or L forms follow the SMILES beside them. *: point of attachment. Ileψ(thiazoline)Cys = CC[C@H](C)[C@H](N)C1=N[C@H](C(=O)*)CS1; dOrn = NCCC[C@@H](N)C(=O)O
# Experiments:
# Staphylococcus aureus [1] = test: Antibacterial activity against vancomycin-resistant Staphylococcus aureus VRS12 after 20 hrs by broth microdilution assay; type: functional; settings: VRS12, 20 h
# Outline: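 Broth microdilution per CLSI in cation-adjusted Mueller Hinton broth. Compounds serially diluted, in triplicate. Incubation at 37 °C for at least 20 hours. MIC taken as the lowest concentration with no visible bacterial growth.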
# Staphylococcus aureus [2] = test: Bactericidal activity against methicillin resistant vancomycin-resistant Staphylococcus aureus VRS12 up to 18 hrs by broth microdilution assay; type: functional; settings: VRS12, 18 h, read-out: MBC99.9
# Outline: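 MBC set up from the MIC plates. Aliquots from wells with no growth spotted onto tryptic soy agar and incubated at 37 °C for at least 18 hours. MBC taken as the lowest concentration giving 99.9% inhibition of bacterial growth.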
# Staphylococcus aureus [3] = test: Bactericidal activity against methicillin-resistant Staphylococcus aureus NRS123 (USA400) at 4 times MIC after 24 hrs by time kill assay; type: functional, organism-based
# Staphylococcus aureus [4] = test: Antibacterial activity against methicillin-resistant Staphylococcus aureus NRS123 (USA400) infected in mouse J774 cells at 4 ug/ml after 24 hrs; type: functional, organism-based
# Outline: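 J774 macrophages grown in DMEM with 10% FBS at 37 °C, 5% CO2. Infected with USA400 at MOI ~100:1 for 1 h, then washed with gentamicin 50 μg/mL. Treated in triplicate wells for 24 h, washed with gentamicin again and lysed with 0.1% Triton X-100. Lysate plated on tryptic soy agar for 18–22 h; CFU/mL counted.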
# Staphylococcus aureus [5] = test: Antibacterial activity against methicillin-resistant Staphylococcus aureus USA300 infected in Caenorhabditis elegans AU37 assessed as reduction in bacterial burden at 20 ug/ml after 18 hrs relative to control; type: functional
# Outline: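 L4-stage C. elegans AU37 infected on USA300 lawns for 6 h and washed with M9 buffer. 25–30 worms per well exposed to 20 μg/mL for 18 h, in triplicate. Worms then lysed and plated on TSA with 5 μg/mL nalidixic acid for 17 h at 37 °C. CFU per worm expressed as % reduction versus PBS.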
# [6] = biological target: T1, Undecaprenyl-diphosphatase (Escherichia coli (strain K12), UniProt P60932); test: Inhibition of Escherichia coli UPPP expressed in Escherichia coli C41(DE3) using FPP as substrate preincubated for 15 mins followed by substrate addition measured after 20 mins by malachite green assay
# T1 sequence (P60932 whole entry): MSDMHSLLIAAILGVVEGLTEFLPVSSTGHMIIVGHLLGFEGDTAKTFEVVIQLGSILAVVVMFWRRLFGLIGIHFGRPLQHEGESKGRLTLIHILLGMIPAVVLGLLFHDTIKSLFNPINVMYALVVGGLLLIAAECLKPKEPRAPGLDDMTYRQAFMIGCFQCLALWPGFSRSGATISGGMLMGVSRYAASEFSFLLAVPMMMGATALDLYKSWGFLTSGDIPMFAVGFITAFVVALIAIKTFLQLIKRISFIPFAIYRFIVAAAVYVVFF
# [7] = Induction of proton motive force collapse in Escherichia coli inverted membrane vesicle in presence of ATP-driven PMF generation system by ACMA-based fluorescence assay; type: functional, cell membranes
# Outline: (§1)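 E. coli inverted membrane vesicles had proton motive force generated either by ATP or by succinate/O2. PMF collapse was followed as a dose response to give EC50, with CCCP as the reference uncoupler.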
# [8] = Induction of proton motive force collapse in Escherichia coli inverted membrane vesicle in presence of succinate/O2-driven PMF generation system by ACMA-based fluorescence assay; type: functional, cell membranes; outline: as §1
structure (smiles),measurement,setting,value
CN[C@H](CC(C)C)C(=O)N[C@H]1C(=O)N[C@@H](CC(N)=O)C(=O)N[C@H]2C(=O)N[C@H]3C(=O)N[C@H](C(=O)N[C@H](C(=O)O)c4cc(O)cc(O)c4-c4cc3ccc4O)[C@H](O)c3ccc(c(Cl)c3)Oc3cc2cc(c3O[C@@H]2O[C@H](CO)[C@@H](O)[C@H](O)[C@H]2O[C@H]2C[C@](C)(N)[C@H](O)[C@H](C)O2)Oc2ccc(cc2Cl)[C@H]1O [VANCOMYCIN],MIC,Staphylococcus aureus [1],16 mg/L
same,MBC,Staphylococcus aureus [2],256 mg/L
same,Activity,Staphylococcus aureus [3],Active
same,Activity,Staphylococcus aureus [4],inactive
same,Activity,Staphylococcus aureus [5],Active
CC[C@H](C)[C@H](N)C1=N[C@H](C(=O)N[C@@H](CC(C)C)C(=O)N[C@H](CCC(=O)O)C(=O)N[C@H](C(=O)N[C@H]2CCCCNC(=O)[C@H](CC(N)=O)NC(=O)[C@@H](CC(=O)O)NC(=O)[C@H](Cc3cnc[nH]3)NC(=O)[C@@H](Cc3ccccc3)NC(=O)[C@H]([C@@H](C)CC)NC(=O)[C@@H](CCCN)NC2=O)[C@@H](C)CC)CS1 [BACITRACIN] ({Ileψ(thiazoline)Cys}-L[dE]IK[dOrn]I[dF]H[dD]N; lactam 4-C),pIC50,[6],5.25
N#CC(C#N)=NNc1cccc(Cl)c1 [CARBONYL CYANIDE M-CHLOROPHENYLHYDRAZONE],pEC50,[7],6.33
same,pEC50,[8],6.68
